Results: PubChem BioAssay
The source made the active and inactive calls.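 Rule for the calls, unless noted: active = fluorescence slope higher than the sample average by over 3 SD (cut at about -0.22 in these data, passing the limit was not always enough); inactive = the rest.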

Columns and labels:
[1] = inhibitors of TNFa-induced NFkB p65 translocation, primary screen, imaging, HUVEC, MLSMR starter and 10KST1 sets (AID 438;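 active = inhibition above 20% together with a positive visual image hit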;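 note: compound added about 3h40 before a 20 min TNFalpha stimulation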;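 for inhibition: signal is the nuclear over cytoplasmic p65 intensity ratio per well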); conditions: HUVEC TNFa-induced p65 nuclear translocation; cell count: measured here: nuclei count (cytotoxicity indicator), at 2.08 µM; inhibition: at 2 µM, stronger effect = higher value, 0% TNFa-plus-vehicle, 100% no-TNFa wells
[2] = reduction of polyQ htt aggregates in cells – imaging, exon1htt(103Q)mCFP cells, high-content imaging, primary screen (AID 483;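 active = visual image review flags a hit and inhibition of aggregation exceeds 20%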;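 note: compound exposure lasted 3 days before fixation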;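 for nuclei count: percent of the per-plate median nuclei count of sample wells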); conditions: exon1htt(103Q)mCFP cell line, aggregate imaging, at 2 µM; inhibition of aggregation: stronger effect = higher value; nuclei count: measured here: cell count, toxicity
[3] = endothelial E-selectin expression blockers – imaging, HUVEC, immunofluorescence, MLSMR starter and 10KST1 sets, primary screen (AID 487;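 active = visually confirmed hit in the image check and inhibition above 20%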;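 for inhibition: signal is fraction of cell area covered by stained E-selectin grains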;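 for nuclei count: 100% = median nuclei count of all wells on the same plate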); conditions: HUVEC TNFalpha-induced E-selectin immunofluorescence imaging, at 2 µM; inhibition: stronger effect = higher value; nuclei count: measured here: cell number, toxicity
[4] = target: Voltage-gated potassium channel subunit beta-2 (Rattus norvegicus) (UniProt P62483); experiment: inhibitors of rat Kvbeta2 reductase activity – biochemical, NADPH fluorescence, primary screen (AID 622); conditions: recombinant KvBeta, 4-cyanobenzaldehyde reduction, at 10 µM, stronger effect = higher value;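 note: slope of raw intensity against log time taken from 70 to 1610 s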
[5] = target: Voltage-gated potassium channel subunit beta-2 (Rattus norvegicus) (UniProt P62483); experiment: enhancers of rat Kvbeta2 NADPH turnover – biochemical, NADPH fluorescence, primary screen (AID 623;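 active = NADPH fluorescence slope more negative than the mean of all samples by about 3 SD, 99.7% confidence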;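 note: fluorescence intensity change per second fitted from 20 to 320 s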); conditions: Recombinant KvBeta, NADPH fluorescence decrease slope, 10 min; at 10 µM; stronger effect = lower value
[6] = target: Muscarinic acetylcholine receptor M4 (Homo sapiens) (UniProt P08173); experiment: M4-linked GIRK flux change, two-sided – cell-based, HEK293 M4/GIRK, thallium flux, BTC-AM, M4 allosteric agonist project, primary screen (AID 625;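 active = fluorescence slope after compound addition differing from the mean of all tested samples at 99.7% confidence, mostly higher but some lower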;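 note: thallium influx through GIRK channels coupled to M4 in HEK293 cells with BTC-AM dye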); conditions: at 10 µM, actives lie on both sides
Summary of the method: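 Material: M4/GIRK1/GIRK2 stable HEK293 cell line. Medium: pH 7.3 thallium assay buffer. Dosing: single compound concentration, 10 µM final. Schedule: 1 h dye loading, 2 min kinetic read. Measured by: kinetic fluorescence with BTC-AM dye. Read-out: post-addition slope, 15–24 s, of baseline-normalized fluorescence. Benchmarks: carbachol and DMSO controls.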

[7] = blockers of RIG-like receptor reporter activation – cell-based, Sendai virus stimulus, luciferase, 10K MLSCN set, TLR/RLR signaling modifier project, primary screen (AID 602276;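 active = inhibition at or above 50% at 10 µM; inactive = inhibition below 50%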;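 note: firefly luciferase from ISG56 promoter only with Renilla not read in this screen; 0% = Sendai virus plus DMSO and 100% = medium plus DMSO without virus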); conditions: HEK293 RL24 IRF3 luciferase reporter, at 10 µM, stronger effect = higher value
[8] = TLR3 IRF3 reporter activation blockers – cell-based, poly I:C stimulus, luciferase, 10K MLSCN set, primary screen (AID 602277;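 active = inhibition of the reporter signal at or above 50%; inactive = inhibition below 50%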); conditions: HEK293-TLR3 RL24 IRF3 luciferase reporter, at 10 µM, stronger effect = higher value

Muscarinic acetylcholine receptor M4 (Homo sapiens), sequence (P08173 whole entry, looked up): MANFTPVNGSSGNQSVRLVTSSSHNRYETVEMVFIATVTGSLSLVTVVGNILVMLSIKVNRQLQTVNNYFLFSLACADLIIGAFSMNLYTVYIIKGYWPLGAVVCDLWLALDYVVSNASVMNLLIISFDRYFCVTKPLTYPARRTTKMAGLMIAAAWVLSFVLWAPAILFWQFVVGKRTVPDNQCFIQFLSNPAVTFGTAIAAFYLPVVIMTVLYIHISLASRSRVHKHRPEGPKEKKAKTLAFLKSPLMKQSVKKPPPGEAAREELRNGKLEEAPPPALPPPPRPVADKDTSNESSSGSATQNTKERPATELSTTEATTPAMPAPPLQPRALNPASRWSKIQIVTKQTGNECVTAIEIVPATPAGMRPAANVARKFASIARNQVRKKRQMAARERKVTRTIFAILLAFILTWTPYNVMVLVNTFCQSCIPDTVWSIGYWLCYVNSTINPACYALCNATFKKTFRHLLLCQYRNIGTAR
Voltage-gated potassium channel subunit beta-2 (Rattus norvegicus), sequence (P62483 whole entry, looked up): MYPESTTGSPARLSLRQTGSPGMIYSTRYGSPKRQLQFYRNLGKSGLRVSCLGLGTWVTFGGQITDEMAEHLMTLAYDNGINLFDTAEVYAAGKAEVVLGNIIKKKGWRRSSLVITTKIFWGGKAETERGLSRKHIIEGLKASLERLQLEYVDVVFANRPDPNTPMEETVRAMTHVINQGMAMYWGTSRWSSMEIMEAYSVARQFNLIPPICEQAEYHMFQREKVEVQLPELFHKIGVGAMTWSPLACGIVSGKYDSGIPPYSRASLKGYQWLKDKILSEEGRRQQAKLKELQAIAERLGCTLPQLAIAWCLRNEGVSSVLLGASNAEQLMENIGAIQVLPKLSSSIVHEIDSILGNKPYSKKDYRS

Row | Structure (SMILES) | cell count [1] | inhibition [1] | inhibition of aggregation [2] | nuclei count [2] [%] | inhibition [3] | nuclei count [3] [%] | fluorescence slope [4] | NADPH fluorescence slope [5] | fluorescence slope [6] | inhibition [7] | inhibition [8]
1 | CCOC(=O)c1cc(-c2ccc(Cl)s2)nc2c1c(C)nn2C | 473 | -11% (inactive) | -13.7% (inactive) | 95 | -142% (inactive) | 106 | -0.494 (inactive) | -1.5e-05 (inactive) | 0.00338 (inactive) | 8.23% (inactive) | -18.9% (inactive)
2 | COc1ccc(Cn2c(C)nc3c(c2=O)c2nc4ccccc4nc2n3Cc2ccco2)cc1 | 375 | -0.6% (inactive) | -1.8% (inactive) | 100 | -42.4% (inactive) | 119 | -0.368 (inactive) | -4.4e-06 (inactive) | 0.00431 (inactive) | 23.6% (inactive) | 9.91% (inactive)
3 | Cn1cc(CC(=O)Nc2cccc(C#N)c2)c2ccccc21 | 414 | -0.7% (inactive) | 23.9% (inactive) | 83.5 | 13.7% (inactive) | 97.2 | -0.47 (inactive) | -1.8e-05 (inactive) | 0.00535 (inactive) | 3.88% (inactive) | -0.551% (inactive)
4 | Cc1ccc(-n2c(=O)c3sccc3n(CC(=O)NCc3ccco3)c2=O)cc1 | 488 | 0.3% (inactive) | 21.9% (inactive) | 103 | -9.8% (inactive) | 108 | -0.579 (inactive) | -3.1e-05 (inactive) | 0.0056 (inactive) | 6.07% (inactive) | 12.8% (inactive)
5 | CCc1c(C)nc(N2CCN(Cc3ccccc3)CC2)[nH]c1=O | 623 | -17.8% (inactive) | 17.3% (inactive) | 120 | -51.5% (inactive) | 106 | -0.507 (inactive) | 2.9e-05 (inactive) | 0.00476 (inactive) | 17.7% (inactive) | 10.6% (inactive)
6 | O=c1c[n+]([O-])c2ccccc2n1OCc1ccccn1 | 649 | -0.8% (inactive) | -17.9% (inactive) | 103 | -73% (inactive) | 106 | -0.464 (inactive) | 2.5e-05 (inactive) | 0.00798 (inactive) | -4.06% (inactive) | -7.39% (inactive)
7 | Nc1nonc1-c1noc(CCCCCN2C(=O)c3ccccc3C2=O)n1 | 221 | 6.9% (inactive) | -10.5% (inactive) | 91 | 9.5% (inactive) | 88 | -0.522 (inactive) | -2.2e-05 (inactive) | 0.00407 (inactive) | -4.73% (inactive) | -15.6% (inactive)
8 | Cc1ccccc1CNS(=O)(=O)c1ccc2c(c1)OCCO2 | 450 | 3.6% (inactive) | 2.1% (inactive) | 108 | -11.6% (inactive) | 96.6 | -0.558 (inactive) | -1.9e-05 (inactive) | 0.00348 (inactive) | 7.7% (inactive) | 11.3% (inactive)
9 | CC1Oc2ccccc2N(CC(=O)N(Cc2ccccc2)Cc2ccccn2)C1=O (centres undefined) | 640 | -12.1% (inactive) | -1.2% (inactive) | 106 | 81.9% (active) | 112 | -0.297 (inactive) | -8.9e-06 (inactive) | 0.00604 (inactive) | -6.61% (inactive) | -7.77% (inactive)
